# Assay outcomes: PubChem, several laboratories
# HSF1 inh – HSF1 inhibition. NIH3T3-HGL HSE-luciferase, MG132-induced, luminescence 8 h; stronger effect = lower value. activity change, negative = inhibition, % at 7.5 µM (by protocol). AID 2098. actives 0.77% (n = 300,000);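 active = more than half of replicate wells show activity change below -50%, luminescence cut by over half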;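 also: luciferase reports HSF-1 transcriptional activity via heat shock element; 0% = median of DMSO wells and -100% = zero luminescence signal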
# HSF-1 act – increases HSF-1 driven luciferase reporter signal; NIH3T3-HGL HSF-1 luciferase reporter, MG132, 8 h; 100% = twice DMSO control signal; activation, % at 9 µM; actives 1.7% (n = 300,000); AID 504408;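 active = mean replicate activation of at least 50% with a set share of replicates each reaching 50%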;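 also: 0% = median of the neutral control wells and 100% = twice that signal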
# T cruzi inh – T. cruzi replication inhibition. T. cruzi beta-gal in NIH3T3, luminescence, 90 h. inhibition, % (concentration not given with the values). actives 1.4% (n = 300,000);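 active = mean inhibition across valid replicates above about 55%, limit read from the data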;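 also: signal also drops with host cell toxicity which is not excluded here; 0% = plate median of DMSO wells and 100% = zero luminescence signal; higher percent means less beta-gal luminescence so fewer parasites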
#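 Assay system: NIH/3T3 host cells with β-galactosidase reporter T. cruzi; input: 5,000 host fibroblasts per well; compound: single 50 nL compound addition per well in DMSO; timing: ≥90 h infection period, 3 h prior cell attachment; measured by: GalScreen β-gal luminescence, detergent lysis, 60 min; evaluation: percent inhibition of parasite-derived β-gal signal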
# Hsp70 act – transcriptional activators of Hsp70 | activation, % at 10 µM | HeLa Hsp70 promoter luciferase reporter, luminescence; scaled: vehicle 0, proteasome-inhibitor control 100% | actives 0.04% (n = 200,000);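 active = activation above the mean across all tested compounds plus 3 SD, cutoff set per campaign, cut at about 5.5% in these data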;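 also: 100% = MG132 at 30 µM as the positive control and 0% = DMSO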
# L major viab – inhibitors of Leishmania major promastigote growth. Leishmania major promastigotes, resazurin fluorescence viability. inhibition, % at 10 µM. actives 9% (n = 200,000). AID 1063; in the data active = inhibition above about 50%;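 also: promastigotes grown with compound for 44 hours at 28 °C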
# The depositor's hits bear a star; u = inconclusive; x = not tested or not shown. The full list was thinned out, with hits kept by preference.
SMILES,HSF1 inh,HSF-1 act,T cruzi inh,Hsp70 act,L major viab
Cc1ccccc1OCC(=O)Nc1ccc2c(c1)n(C)c(=O)n2C,2,9,-10,0,19
COc1ccc(C2CC(c3cccs3)=NN2c2nc(-c3ccccc3)cs2)cc1OC (stereo not given),62,93*,9,0,1
C/C(=N/OC(=O)c1ccccc1)c1oc(C)nc1C,-3,2,-25,x,x
Cc1cc(C)n(-c2ccc(C(=O)OCC(=O)Nc3cc(Cl)ccc3[N+](=O)[O-])cc2)n1,-4,-9,3,0,59*
O=C(Nc1ccccc1)c1ccc2snnc2c1,4,6,-4,0,77*
O=C(NNc1c(Cl)cccc1Cl)C1CCC1,20,53*,-10,x,x
Cc1ccc(CSc2nnc(SCC(=O)N/N=C/c3c(C)nn(-c4ccccc4)c3C)s2)cc1,56,65*,10,0,13
COc1cccc(OC)c1C(=O)OCC(=O)NC(=O)NCc1ccccc1,3,-1,0,0,11
Cc1cc(C)c(C)c(S(=O)(=O)NCc2ccc(C(=O)N3CCOCC3)cc2)c1C,-2,32,-6,x,x
COc1ccccc1C(=O)NCC(c1cccs1)N1CCc2ccccc21 (stereo not given),18,28,22,x,x
O=C(C1CCC(Cn2c(=S)[nH]c3ccccc3c2=O)CC1)N1CCN(c2ccccn2)CC1 (stereo not given),-5,10,36,0,99*
CC1CCc2cc(F)ccc2N1C(=O)CSc1nnc2c(n1)[nH]c1ccc(F)cc12 (stereo not given),-3,23,45,0,10
CN1C(=C2C(=O)OC(C)(C)OC2=O)Sc2ccccc21,9,31,23,0,99*
COc1ccc(CCNC(=O)CCNC(=O)c2ccco2)cc1OC,5,35,-7,x,x
CCn1c(=O)c([N+](=O)[O-])c(Cl)c2ccccc21,226,313*,71*,0,-3
CN(C)c1ccc(NC(=O)CSc2nnc(-c3cnccn3)n2C)cc1,-3,11,6,x,x
CC(C)[C@H](NC(=O)c1ccc(Cl)c([N+](=O)[O-])c1)C(=O)NCc1ccc(Cl)cc1Cl,24,38,30,0,53*
CCNC(=S)N/N=C/c1ccc(C(=O)O)cc1,2,39,0,0,-2
COc1ccc(NC(=S)N(Cc2ccc(N(C)C)cc2)Cc2ccco2)cc1,68,91*,23,0,39
CC(=O)N/C(=C\c1cccc([N+](=O)[O-])c1)C(=O)NC1CCCCC1,-5,6,-6,0,51*
CC1=C(C(N)=O)S(=O)(=O)c2ccccc21,0,-15,-10,x,x
CC1CCN(S(=O)(=O)c2ccc(Cl)cc2Br)CC1,5,26,6,0,4
CN(Cc1ccncn1)C(=O)CC1C(=O)NCCN1Cc1cccc(Oc2ccccc2)c1 (stereo not given),-1,3,10,0,95*
CN(C)Cc1nc2ccccc2c(=O)n1Cc1nc(-c2cc3ccccc3o2)cs1,13,14,65*,0,33
Cc1ccc(OCC(=O)NCCCNC(=O)c2ccncc2)cc1C,1,-4,-6,x,x
SMILES,HSF1 inh,HSF-1 act,T cruzi inh,Hsp70 act,L major viab
CN(C)C1(CNC(=O)C2CCN(S(=O)(=O)c3ccccc3C(F)(F)F)CC2)CCCCC1,-7,-7,12,x,x
CN(CC(=O)Nc1cccc(F)c1)C(=O)CC1CC2CCC1C2 (stereo not given),1,-6,1,x,x
CC(/C=C/c1ccccc1)=N\NC(=O)c1ccc(Br)cc1,8,10,44,0,-5
CCOC(=O)CN1C(=O)/C(=C/c2c(F)cccc2Cl)Oc2ccccc21,6,6,7,x,x
Cc1ccc(Oc2ccc(Cl)cc2NC(=O)c2ccc(F)cc2F)cc1,-2,-3,15,0,58*
O=C(/C=C/c1ccccc1)Nc1nnc(-c2ccco2)o1,-6,-1,-13,0,65*
Cc1cc(/C=N/O)c(C)n1-c1ccc(Br)cc1,-13,-31,5,-1,6
O=C(Cn1c(C(=O)NCCCN2CCOCC2)cc2sccc21)c1ccccc1,8,9,-7,1,81*
CS(=O)(=O)N1CCN(c2ccccc2[N+](=O)[O-])CC1,6,-12,-2,0,4
Cc1ccc(S(=O)(=O)N(C(=O)c2ccncc2)c2ccc(OC(=O)c3ccncc3)cc2)c(C)c1,-7,-1,14,0,76*
CCn1c2ccccc2c2cc(NC(=O)CSc3nccc(=O)[nH]3)ccc21,2,15,20,0,90*
O=C(CNC(=O)c1ccncc1)N/N=C/c1cc(Br)ccc1O,-5,4,-4,0,98*
COc1ccc(-n2c(-c3ccc(F)cc3)cnc2SCC(=O)NCc2ccco2)cc1,-54*,-62,32,0,100*
COc1ccc(CCNC(=O)C2CCCN(S(=O)(=O)c3ccc(F)cc3)C2)cc1OC (stereo not given),-57*,-67,-1,x,x
O=[N+]([O-])c1ccc(S(=O)(=O)NCCc2cn3ccccc3n2)cc1,-2,-14,-2,0,-8
Cc1cc(C(=O)Nc2ccc3c(c2)CCC3)ccc1[N+](=O)[O-],28,55*,14,x,x
O=C(COC(=O)c1ccccc1Cc1ccccc1)Nc1ccc(SC(F)F)cc1,46,u,-14,0,6
CCn1c(SCC(=O)Nc2nccs2)nnc1-c1ccccc1,6,2,1,0,2
c1ccc(-c2ccc(OCCCn3cncn3)cc2)cc1,x,x,x,0,96*
CCN1CCN(c2cc(C)c3cc(NC(=S)N4CCCC(C)C4)ccc3n2)CC1 (stereo not given),-79*,-82,36,0,96*
COc1ccc(F)cc1C(=O)C1CCCN(Cc2cccn2-c2ccccn2)C1 (stereo not given),-64*,-71,25,0,63*
COc1ccc(-n2c(COc3ccccc3)nnc2SCc2ccc(C#N)cc2)cc1,14,25,31,0,100*
CS(=O)(=O)Cc1cc(N2CCCC2)nc(-c2ccccc2)n1,5,33,8,0,61*
